Screening results as filed in PubChem.
Compounds with a hit are over-represented: about 4.1% of the library has one in this group of screens.
KCNK9 inh – inhibitors of human KCNK9 two-pore domain potassium channel; Q9NPC2; HEK293 KCNK9, FluxOR thallium flux fluorescence; hits give low values; B-score at 10 µM; 310,000 tested, 1.2% active; AID 488922;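 active = ratio B-score over 3 SD below the library mean, with starting fluorescence within 5 SD of its mean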;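 also: negative B-score means less thallium flux so channel inhibition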
Cl transport mod – KCC2 (human) Cl- transport modulation; KCC2 cells, thallium flux FluoZin-2 fluorescence; 190,000 tested, 2.2% active; AID 1456; B-score of Tl+ flux slope (higher = more flux/activation; lower = inhibition) at 10 µM;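 active = thallium flux slope and its plate-corrected score both differing from the plate sample mean at a set confidence after two filtering rounds, in either direction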;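 also: slope of fluorescence scaled to starting intensity during 10 to 20 s after thallium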
KCNQ1 block – blocks the human KCNQ1 potassium channel | CHO-K1 KCNQ1, FluxOR thallium flux fluorescence; hits give high values | B-score at 10 µM | 310,000 tested, 1.3% active;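 active = compounds whose thallium flux B-score, printed positive for inhibition, exceeds three library SD while starting fluorescence stays within three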;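 also: channel opened by potassium depolarization with thallium stimulus after 20 min compound exposure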
KCNQ1 pot – potentiators or activators of human KCNQ1 potassium channel. P51787. CHO-K1 KCNQ1, thallium flux FluxOR fluorescence; hits give high values. 310,000 tested, 0.35% active. B-score at 10 µM;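 active = fluorescence ratio B-score, a plate-corrected score, at least three library SD, with initial intensity B-score within 5 SD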
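Medium – assay buffer, equal DMSO in all wells · Material – CHO-K1 cell line with stable KCNQ1 potassium channel expression · Signal – kinetic FluxOR thallium fluorescence, 10-s 1-Hz baseline, 110-s post-stimulus read · Compound – single concentration per compound, DMSO matched to controls · Schedule – 37 °C overnight plating, 90-min dark dye load, 20-min compound pretreatment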
hERG protect – hERG (human) protection from proarrhythmic block. Q12809. CHO-hERG, FluxOR thallium flux, dofetilide IC70 present. activation (rescue from dofetilide block), less the hit threshold, % at 10 µM. 310,000 tested, 0.51% active;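 active = activation above the mean of controls blocked by dofetilide plus 5 SD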;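 also: thallium influx through hERG after potassium depolarization seen as dye fluorescence rise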
Target sequence (Q12809 whole entry, looked up): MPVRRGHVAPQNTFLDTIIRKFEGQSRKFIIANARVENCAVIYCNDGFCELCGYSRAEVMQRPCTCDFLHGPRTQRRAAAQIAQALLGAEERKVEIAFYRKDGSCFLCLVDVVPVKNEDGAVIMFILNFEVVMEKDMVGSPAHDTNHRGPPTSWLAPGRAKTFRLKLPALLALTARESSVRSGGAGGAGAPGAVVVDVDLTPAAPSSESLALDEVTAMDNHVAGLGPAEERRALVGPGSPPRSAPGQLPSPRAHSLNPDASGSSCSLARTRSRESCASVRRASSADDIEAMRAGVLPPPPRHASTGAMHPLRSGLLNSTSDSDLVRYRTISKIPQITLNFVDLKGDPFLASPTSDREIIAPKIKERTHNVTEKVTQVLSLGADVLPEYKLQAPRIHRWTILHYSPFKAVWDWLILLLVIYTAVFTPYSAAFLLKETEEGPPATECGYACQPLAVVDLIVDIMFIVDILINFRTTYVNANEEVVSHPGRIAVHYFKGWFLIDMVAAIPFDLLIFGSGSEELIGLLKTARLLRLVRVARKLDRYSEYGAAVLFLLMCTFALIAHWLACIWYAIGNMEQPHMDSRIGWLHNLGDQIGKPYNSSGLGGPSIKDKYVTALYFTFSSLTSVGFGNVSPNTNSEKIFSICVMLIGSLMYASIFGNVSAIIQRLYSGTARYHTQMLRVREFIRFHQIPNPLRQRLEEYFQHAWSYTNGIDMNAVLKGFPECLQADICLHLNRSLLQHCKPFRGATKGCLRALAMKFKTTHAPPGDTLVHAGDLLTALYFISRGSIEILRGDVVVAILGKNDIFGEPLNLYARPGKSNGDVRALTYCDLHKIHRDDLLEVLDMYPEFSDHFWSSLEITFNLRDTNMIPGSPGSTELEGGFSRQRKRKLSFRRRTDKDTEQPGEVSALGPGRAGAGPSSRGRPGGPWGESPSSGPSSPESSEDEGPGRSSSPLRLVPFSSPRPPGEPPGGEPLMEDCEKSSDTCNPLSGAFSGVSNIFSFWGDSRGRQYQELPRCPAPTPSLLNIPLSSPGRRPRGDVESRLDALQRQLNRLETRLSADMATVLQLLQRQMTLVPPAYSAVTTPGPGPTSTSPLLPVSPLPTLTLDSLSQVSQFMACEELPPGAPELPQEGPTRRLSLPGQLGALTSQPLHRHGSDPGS
KCNK3 inh – human KCNK3 channel inhibition, primary screen; CHO-KCNK3 thallium flux, FluxOR fluorescence; hits give low values; B-score at 10 µM; 340,000 tested, 0.84% active; AID 602410;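 active = B-score under library mean minus 4 SD, starting fluorescence ratio at most library mean plus 5 SD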;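 also: more negative B-score means stronger inhibition of thallium flux through KCNK3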
KCC2 sec1 – confirmation of human KCC2 transport modulators. shares compounds with Cl transport mod. 3,700 tested, 15% active. normalised thallium flux (F/F0 slope) at 10 µM. HEK293-KCC2, thallium flux, FluoZin2 fluorescence; hits give high values. AID 1713;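 active = thallium flux slope above the same plate's solvent-only control mean plus 3 SD; inconclusive = the two replicate wells disagree; inactive = no significant difference from solvent-only control wells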
KCC2 bumet counter – thallium flux despite bumetanide block in KCC2 cells, secondary assay 3 | 3,700 tested, 49% active | HEK293-KCC2 + bumetanide/ouabain, thallium flux FluoZin2; hits give high values | normalized thallium flux at 10 µM | shares compounds with Cl transport mod | AID 1714;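 active = thallium entry rate above the same plate's blocked-transporter control wells by more than 3 SD; inconclusive = the two repeat wells disagree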;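 also: raw slope of fluorescence over initial fluorescence between 10 and 20 s after thallium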
KCC2 sec2 – KCC2 (human) modulation, second secondary assay | HEK293-KCC2, thallium flux FluoZin2 fluorescence; actives lie on both sides; F/F0 rise rate, 10–20 s post-thallium | shares compounds with Cl transport mod | 3,700 tested, 23% active | normalized thallium flux at 10 µM;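 active = thallium flux slope more than 3 SD above or below the plate's solvent-only control mean, mostly below; inconclusive = the two repeat wells disagreed; inactive = no significant shift from solvent-only controls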;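 also: raw slope with 0.1% DMSO as baseline and bumetanide as block control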
HEK293 Tl flux – parental HEK flux effect, counter-screen. shares compounds with Cl transport mod. HEK293 parental cells, thallium flux FluoZin2, ouabain; baseline-ratio fluorescence slope, 10–20 s after thallium. thallium flux rate (normalised fluorescence) at 10 µM. 3,700 tested, 46% active. AID 1716;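 active = thallium flux rate significantly above the same plate's solvent-only control wells, beyond their mean plus 3 SD; inconclusive = the two replicate wells gave conflicting results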
KCC2 retest ouab – confirmation of human KCC2 modulators with ouabain; shares compounds with Cl transport mod; HEK293-KCC2, thallium flux FluoZin2 fluorescence; bidirectional: low = inhibitor, high = activator; raw Tl+ flux slope (below DMSO = inhibition, above = activation) at 10 µM; 3,700 tested, 48% active;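 active = thallium flux slope beyond 3 SD from same-plate DMSO control mean in most replicates, usually higher, sometimes lower; inconclusive = repeat tests gave conflicting results; inactive = no significant difference from controls in most replicates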;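 also: slope of initial-normalized fluorescence between seconds 10 and 20 after thallium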
HEK counter2 – counter-screen for KCC2 modulators: effect in parental HEK293 cells; AID 1718; shares compounds with Cl transport mod; 3,700 tested, 33% active; thallium flux slope at 10 µM; thallium flux FluoZin-2 fluorescence slope;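 active = thallium flux slope above the same plate's solvent-control mean plus 3 SD in both duplicate wells; inconclusive = duplicate wells that disagreed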;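 also: run without ouabain in cells lacking the KCC2 cotransporter; slope of fluorescence scaled to its starting value between 10 and 20 s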
* hit, by the source's call; i = inactive; ? = inconclusive; nt = no result given.

SMILES	KCNK9 inh	Cl transport mod	KCNQ1 block	KCNQ1 pot	hERG protect	KCNK3 inh	others
O=C(O)c1ccc(C2CCCCC2)cn1	i	8.3*	i	i	-1	i	KCC2 sec1=0.011;KCC2 bumet counter=0.0089*;KCC2 sec2=0.03;HEK293 Tl flux=0.0077;KCC2 retest ouab=0.019;HEK counter2=0.01
COCCCn1[nH]c2c3c(ccc2c1=O)C(=O)c1ccccc1C3=O	i	nt	i	i	-2	i	KCC2 sec1=0.005;KCC2 bumet counter=?;KCC2 sec2=0.03;HEK293 Tl flux=0.008;KCC2 retest ouab=0.019;HEK counter2=0.012
O=C(O)c1ccc(N2CCCCS2(=O)=O)cc1	i	nt	i	i	-5	i	KCC2 sec1=0.0057;KCC2 bumet counter=0.0049;KCC2 sec2=0.026*;HEK293 Tl flux=0.0082;KCC2 retest ouab=0.019;HEK counter2=0.012
O=C(Nc1nnc(COc2ccccc2F)s1)Nc1ccccc1F	i	2.6*	i	i	-3	i	KCC2 sec1=0.0086;KCC2 bumet counter=0.0054;KCC2 sec2=0.032;HEK293 Tl flux=0.0078;KCC2 retest ouab=0.022;HEK counter2=0.01
O=C(Nc1ccc(N2CCOCC2)cc1N1CCOCC1)c1ccccc1	nt	nt	nt	nt	nt	i
O=C(C(=S)N1CCOCC1)c1c[nH]c2ccccc12	i	1.5	i	i	-7	i
O=C(CCN1C(=O)c2ccccc2S1(=O)=O)N1CCN(c2ccccc2F)CC1	i	nt	i	i	-13	i
COCCNC(=S)Nc1ccc(Cl)c(Cl)c1	i	0.09	6*	i	-11	i
O=C(Cc1cccs1)Nc1ccc(Cl)c(S(=O)(=O)N2CCOCC2)c1	nt	nt	nt	nt	nt	i
O=[N+]([O-])c1ccc(Sc2cccc3cccnc23)c([N+](=O)[O-])c1	i	nt	i	i	-9	i	KCC2 sec1=0.015*;KCC2 bumet counter=0.053*;KCC2 sec2=0.035;HEK293 Tl flux=?;KCC2 retest ouab=0.035*;HEK counter2=0.013
COc1ccc(Nc2nnc(SCc3cc(=O)n4ccsc4n3)s2)cc1	i	-5.2*	i	i	-18	i	KCC2 sec1=0.011;KCC2 bumet counter=0.0065;KCC2 sec2=0.03*;HEK293 Tl flux=0.0036;KCC2 retest ouab=0.017*;HEK counter2=0.012
O=C(NNC(=O)c1ccc(-c2ccccc2)cc1)c1ccccc1	i	-3.7*	i	i	-7	i	KCC2 sec1=0.0071;KCC2 bumet counter=?;KCC2 sec2=0.028;HEK293 Tl flux=0.0074;KCC2 retest ouab=0.016;HEK counter2=?
CCc1n[nH]c(=O)c2cc3cc(OC)ccc3n12	i	nt	i	i	-2	i
COn1c(SC2CCCCC2)nc2ccccc2c1=O	i	2.6*	i	i	-6	i	KCC2 sec1=?;KCC2 bumet counter=0.014*;KCC2 sec2=0.027;HEK293 Tl flux=0.012*;KCC2 retest ouab=?;HEK counter2=0.0099
COc1ccccc1C(=O)NCC(=O)OCc1ccc(Br)cc1	i	-0.69	i	i	-10	i
S=C(Nc1ccc(Cl)cc1)NC1CC2CCCC(C1)N2C1CC1 (centres undefined)	i	nt	i	i	-9	i
COc1cc(C(C)=O)ccc1COc1ccc(C(=O)OCC(N)=O)cc1OC	i	0.024	i	i	-5	i
CCOC(=O)c1cc2c(=O)[nH]ccc2nc1C	i	13*	i	i	-8	i	KCC2 sec1=0.011;KCC2 bumet counter=?;KCC2 sec2=0.029;HEK293 Tl flux=0.0074;KCC2 retest ouab=0.033;HEK counter2=0.01
O=C(NC(=S)Nc1ccc(N2CCOCC2)c(Cl)c1)c1cccs1	i	nt	i	i	1	i	KCC2 sec1=0.025*;KCC2 bumet counter=0.058*;KCC2 sec2=?;HEK293 Tl flux=0.017*;KCC2 retest ouab=0.028*;HEK counter2=0.017*
Cc1ccc(S(=O)(=O)NCCNC(=O)c2ccccc2)cc1	i	1.8	i	i	1	i
Cc1cccc(C(C)C)c1NC(=O)COC(=O)CNS(=O)(=O)c1ccccc1	i	nt	i	i	-19	i
CCCc1cc(C(=O)Nc2sc(C)c(CC)c2C#N)no1	i	9.7*	i	i	-16	i	KCC2 sec1=0.012;KCC2 bumet counter=0.026*;KCC2 sec2=0.037;HEK293 Tl flux=0.021*;KCC2 retest ouab=0.029*;HEK counter2=0.013*
COc1ccc(C(=O)Nc2cc(OC)c(Cl)cc2OC)cc1	i	-4.5*	i	i	-3	i	KCC2 sec1=0.0098;KCC2 bumet counter=0.0086*;KCC2 sec2=0.033;HEK293 Tl flux=0.015*;KCC2 retest ouab=0.021;HEK counter2=0.011
Cc1ccc2c(c1)N(C(=O)CCC(=O)NCc1cccc(Cl)c1)CC(C)O2 (centres undefined)	i	nt	i	i	-8	i
O=C(NC(=S)Nc1ccccc1C(F)(F)F)c1ccccc1F	i	99*	i	i	0	i	KCC2 sec1=0.0074;KCC2 bumet counter=0.087*;KCC2 sec2=0.052*;HEK293 Tl flux=0.055*;KCC2 retest ouab=0.067*;HEK counter2=0.052*
SMILES	KCNK9 inh	Cl transport mod	KCNQ1 block	KCNQ1 pot	hERG protect	KCNK3 inh	others
COc1ccc(C(=O)NNC(=O)C(=O)N2CCCCC2)cc1OC	i	nt	i	i	-7	i
CC(C)c1cccc(O)c(=O)c1	i	9.1*	i	i	1	i	KCC2 sec1=0.0083;KCC2 bumet counter=0.016*;KCC2 sec2=0.032;HEK293 Tl flux=0.013*;KCC2 retest ouab=0.026*;HEK counter2=?
O=C(Cn1cnc2c(nnn2Cc2ccc(F)cc2)c1=O)N1CCCc2ccccc21	i	-4*	i	i	-6	i	KCC2 sec1=0.016;KCC2 bumet counter=0.0051;KCC2 sec2=0.025*;HEK293 Tl flux=0.0077;KCC2 retest ouab=0.015;HEK counter2=0.011
Cc1nc(=S)c2c([nH]1)-c1ccccc1CC21CCCCC1	i	77*	i	i	-7	i	KCC2 sec1=0.02*;KCC2 bumet counter=0.1*;KCC2 sec2=0.03;HEK293 Tl flux=0.04*;KCC2 retest ouab=0.068*;HEK counter2=0.011*
O=C(Cn1cnc2c(oc3ccccc32)c1=O)N1CCCc2ccccc21	i	-0.26	i	i	-12	i
Cn1c(NCC2CCCO2)nc2c1c(=O)n(Cc1ccccc1)c(=O)n2C (centres undefined)	i	nt	i	i	-3	i
CCC(c1nnnn1Cc1ccccc1)N1CCN(c2ccccc2)CC1 (centres undefined)	i	-3.9*	i	i	-6	i	KCC2 sec1=0.016;KCC2 bumet counter=0.0042;KCC2 sec2=?;HEK293 Tl flux=0.0066;KCC2 retest ouab=0.015*;HEK counter2=0.0097
COc1ccc(-c2ccnc(SCC(=O)c3ccc(OC)c(OC)c3)n2)cc1	i	0.83	i	i	-5	i
O=C(COC(=O)c1ccc(Br)o1)Nc1nc2c(F)c(F)c(F)cc2s1	i	1.1	i	i	-13	i
CCOC(=O)N1CCN(C(=O)c2c(-c3ccccc3Cl)noc2C)CC1	i	nt	i	i	-3	i
Cc1ccccc1-n1c(=O)c2ccccc2n(CC(=O)NCc2ccco2)c1=O	i	-2.1	i	i	-10	i
Cc1ccc(CN(c2ccc(C(=O)Nc3ccc4c(c3)OCO4)cc2)S(C)(=O)=O)cc1	i	4.7*	i	i	-9	i	KCC2 sec1=0.0076;KCC2 bumet counter=?;KCC2 sec2=0.028;HEK293 Tl flux=0.008;KCC2 retest ouab=0.019;HEK counter2=0.012
CC1CCCC(C)N1C(=O)COC(=O)CNC(=O)c1ccc(Cl)cc1Cl (centres undefined)	i	nt	i	i	-11	i
